The test system of assay [1] is Platelet. Briefly: Inhibition of epinephrine-induced platelet aggregation in rat blood. Type of assay: functional, cell-based.
The test system of assay [2] is Platelet. Nature of the assay: Inhibition of U46619-induced platelet aggregation in rat blood. It is filed as functional, cell-based.
In assay [3] the test system is Rattus norvegicus. Briefly: Effect on Sprague-Dawley rat disseminated intravascular coagulation model assessed as suppression of LPS-induced aspartate aminotransferase levels at 10 mg/day or 25 mg/day, po after 2 hrs of fasting for 2 consecutive days. It is filed as functional, organism-based. The method, boiled down:
(§1)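 Male Sprague–Dawley rats (230–270 g) dosed orally in distilled water once daily for 2 days. Ketamine anaesthesia 1 h after the second dose, then LPS 20 mg/kg in saline infused into the tail vein for 3 h. Citrated plasma was used for PT, aPTT and fibrinogen, serum for FDP (semi-quantitative kit, dilution method), and serum by analyzer for AST and BUN. Mean ± SEM, ANOVA with Tukey HSD, n = 6–13 per group.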

Assay [4] concerns Rattus norvegicus. Nature of the assay: Effect on LPS-induced Sprague-Dawley rat disseminated intravascular coagulation model assessed as amelioration of increased urea nitrogen levels at 10 mg/day or 25 mg/day, po after 2 hrs of fasting for 2 consecutive days. It is filed as functional, organism-based. In short, it runs like this: as §1
Assay [5] has as its system Rattus norvegicus. Briefly: Effect on LPS-induced Sprague-Dawley rat disseminated intravascular coagulation model assessed as prolongation of prothrombin time at 10 mg/day or 25 mg/day, po after 2 hrs of fasting for 2 consecutive days. Type of assay: functional, organism-based. The method, boiled down: as §1
The subject of assay [6] is Rattus norvegicus. Briefly: Effect on LPS-induced Sprague-Dawley rat disseminated intravascular coagulation model assessed as amelioration of increased fibrin degradation product levels at 10 mg/day or 25 mg/day, po after 2 hrs of fasting for 2 consecutive days. Type of assay: functional, organism-based. In short, it runs like this:
as §1

Assay [7] deals with Platelet. Briefly: Inhibition of NaAA-induced platelet aggregation in rat blood. Type of assay: functional, cell-based.
The test system of assay [8] is Rattus norvegicus. Nature of the assay: Effect on LPS-induced Sprague-Dawley rat disseminated intravascular coagulation model assessed as prolongation of activated partial […] time at 10 mg/day or 25 mg/day, po after 2 hrs of fasting for 2 consecutive days. It is filed as functional, organism-based. The method, boiled down: as §1
Assay [9] has as its system Platelet. Briefly: Inhibition of ADP-induced platelet aggregation in rat blood. It is filed as functional, cell-based. The method, boiled down: (§2)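 Rat heart blood in 2.2% citrate, spun at 200g for 10 min to give PRP, adjusted to 400–450 × 10⁶ platelets/ml with saline. PRP pre-incubated 3 min, then sample or vehicle added, with ADP (2–5 × 10⁻⁶ M) or collagen (2–5 × 10⁻⁶ g/ml) added 1 min later. Aggregation read on an aggregometer and the 50% inhibitory concentration determined.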

Assay [10] relates to Platelet. Briefly: Inhibition of collagen-induced platelet aggregation in rat blood. Type of assay: functional, cell-based. The method, boiled down:
as §2

Assay [11] relates to Rattus norvegicus. Briefly: Effect on Sprague-Dawley rat disseminated intravascular coagulation model assessed as prevention of LPS-induced decrease in fibrinogen level at 10 mg/day or 25 mg/day, po after 2 hrs of fasting for 2 consecutive days. It is filed as functional, organism-based. The method, boiled down:
as §1

Active and inactive are the calls of the source. No cut-off for these calls is given here.

The term IC50 denotes the concentration that gives 50% inhibition. A low value points to inhibition by little substance. On to `Oc1cc2c(cc1O)[C@@H](Cc1ccc3ccccc3c1)NCC2`, for which the 50% inhibitory concentration (IC50) with Platelet [1] came to 15000 nM; in the assay with Platelet [2] it was 49 µM; with Platelet [7] it was 7.9 µM. In addition, the outcome in the assay on Rattus norvegicus [3], in the assay with Rattus norvegicus [4], with Rattus norvegicus [5], in the assay on Rattus norvegicus [6] and with Rattus norvegicus [8] was Active.

In the case of `Oc1ccc(C[C@H]2NCCc3cc(O)c(O)cc32)cc1` [(+)-HIGENAMINE], the IC50 was 14000 nM in the assay with Platelet [1], 15 µM with Platelet [2], more than 1000 µM in the assay on Platelet [9] and 11 µM with Platelet [7]. For the same compound, the outcome in the assay on Rattus norvegicus [3], in the assay with Rattus norvegicus [4], with Rattus norvegicus [5], in the assay on Rattus norvegicus [6] and in the assay on Rattus norvegicus [8] was Active.

As to `CC(=O)Oc1ccccc1C(=O)O` [ASPIRIN], the half-maximal inhibitory concentration (IC50) in the assay with Platelet [1] was 53000 nM; in the assay on Platelet [2], 340 µM; in the assay on Platelet [9] it was more than 1000 µM; in the assay with Platelet [10] it was 420 µM; with Platelet [7], 66 µM.

As to `Oc1cc2c(cc1O)[C@H](Cc1ccc3ccccc3c1)NCC2`, the concentration for half-maximal inhibition (IC50) in the assay with Platelet [1] is 900 nM; with Platelet [2], 61 µM; with Platelet [7], 6.2 µM. For the same compound, the outcome with Rattus norvegicus [3], in the assay on Rattus norvegicus [4], with Rattus norvegicus [5], in the assay with Rattus norvegicus [11], in the assay on Rattus norvegicus [6] and with Rattus norvegicus [8] was Active.

Regarding `Oc1cc2c(cc1O)[C@H](Cc1cccc3ccccc13)NCC2`, the IC50 in the assay with Platelet [1] turned out to be 380 nM; with Platelet [2] it was 16 µM; in the assay with Platelet [9] it was 270 µM; in the assay with Platelet [10], 69 µM; in the assay with Platelet [7], 5.6 µM. Moreover, the result in the assay with Rattus norvegicus [4], with Rattus norvegicus [5], in the assay with Rattus norvegicus [6] and in the assay on Rattus norvegicus [8] was Active.

Turning to `Oc1cc2c(cc1O)[C@@H](Cc1cccc3ccccc13)NCC2`, the IC50 in the assay on Platelet [1] is 2400 nM; in the assay on Platelet [2], 20 µM; in the assay with Platelet [7], 11 µM. For the same compound, the outcome in the assay with Rattus norvegicus [4], in the assay with Rattus norvegicus [5], in the assay with Rattus norvegicus [6] and in the assay with Rattus norvegicus [8] was Active.

`Oc1ccc(C[C@@H]2NCCc3cc(O)c(O)cc32)cc1` [(-)-HIGENAMINE]: the half-maximal inhibitory concentration (IC50) in the assay on Platelet [1] turned out to be 1600 nM; in the assay with Platelet [2] it was 25 µM; with Platelet [7], 9.1 µM. Besides, the result in the assay on Rattus norvegicus [3], with Rattus norvegicus [4], in the assay with Rattus norvegicus [5], in the assay with Rattus norvegicus [11], in the assay on Rattus norvegicus [6] and in the assay on Rattus norvegicus [8] was Active.

For the origin of these results see ChEMBL document CHEMBL1154998, “Enantioselective synthesis of (R)-(+)- and (S)-(-)-higenamine and their analogues with effects on platelet aggregation and experimental animal model of disseminated intravascular coagulation” (Bioorg Med Chem Lett, 2008).
